Measured values published in ChEMBL document CHEMBL1147981, “Small molecule activators of SIRT1 as therapeutics for the treatment of type 2 diabetes” (Nature, 2007).
The source made the active and inactive calls. The rule behind the calls is not given here.

How the values were obtained:
[1] = molecular target: T1, NAD-dependent protein deacetylase sirtuin-1 (Homo sapiens) (UniProt Q96EB6); experiment: Activation of human SIRT1 assessed as decrease in Km of enzyme for acetylated peptide substrate by mass spectrometry assay
T1 sequence (whole entry): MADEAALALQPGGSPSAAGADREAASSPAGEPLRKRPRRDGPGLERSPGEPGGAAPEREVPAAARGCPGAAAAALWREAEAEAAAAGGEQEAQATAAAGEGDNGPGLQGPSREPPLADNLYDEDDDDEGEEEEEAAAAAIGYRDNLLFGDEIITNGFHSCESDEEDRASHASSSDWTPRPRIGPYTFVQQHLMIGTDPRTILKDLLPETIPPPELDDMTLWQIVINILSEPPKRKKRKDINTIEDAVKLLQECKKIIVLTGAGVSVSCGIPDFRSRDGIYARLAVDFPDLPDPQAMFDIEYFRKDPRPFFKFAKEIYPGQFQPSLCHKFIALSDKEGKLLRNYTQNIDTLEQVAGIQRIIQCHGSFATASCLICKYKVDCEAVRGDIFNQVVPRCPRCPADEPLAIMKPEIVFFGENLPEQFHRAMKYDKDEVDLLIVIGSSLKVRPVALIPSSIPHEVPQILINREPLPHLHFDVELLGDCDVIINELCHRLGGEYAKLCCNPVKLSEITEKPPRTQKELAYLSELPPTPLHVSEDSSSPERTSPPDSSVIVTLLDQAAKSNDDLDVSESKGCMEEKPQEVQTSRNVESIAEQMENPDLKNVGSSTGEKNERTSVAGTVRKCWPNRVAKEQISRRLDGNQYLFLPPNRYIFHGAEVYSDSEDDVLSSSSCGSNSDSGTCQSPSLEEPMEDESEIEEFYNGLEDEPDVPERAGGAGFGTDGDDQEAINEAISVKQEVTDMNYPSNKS

[2] = molecular target: T1, NAD-dependent protein deacetylase sirtuin-1 (Homo sapiens); experiment: (§1) Activation of human SIRT1 expressed in Escherichia coli BL21 by mass spectrometry assay
[3] = molecular target: T2, NAD-dependent protein deacetylase sirtuin-1 (Homo sapiens, UniProt Q96EB6); experiment: as §1
T2 sequence (Q96EB6 whole entry): T1 sequence (whole entry)

[4] = molecular target: T3, NAD-dependent protein deacetylase sirtuin-2 (Homo sapiens, UniProt Q8IXJ6); experiment: Activation of SIRT2 by mass spectrometry assay
T3 sequence (Q8IXJ6 whole entry): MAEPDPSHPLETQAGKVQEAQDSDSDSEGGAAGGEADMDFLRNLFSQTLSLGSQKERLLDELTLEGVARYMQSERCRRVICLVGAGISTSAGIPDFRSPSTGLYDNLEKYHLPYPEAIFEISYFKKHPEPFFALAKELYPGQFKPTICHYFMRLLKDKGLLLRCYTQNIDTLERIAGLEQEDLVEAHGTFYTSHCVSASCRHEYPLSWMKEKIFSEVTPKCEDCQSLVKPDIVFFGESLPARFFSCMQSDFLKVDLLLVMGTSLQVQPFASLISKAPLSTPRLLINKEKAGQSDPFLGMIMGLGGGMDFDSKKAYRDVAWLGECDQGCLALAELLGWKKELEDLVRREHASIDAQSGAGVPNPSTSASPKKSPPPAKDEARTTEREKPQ

[5] = molecular target: T4, NAD-dependent protein deacetylase sirtuin-3, mitochondrial (Homo sapiens, UniProt Q9NTG7); experiment: Activation of SIRT3 by mass spectrometry assay
T4 sequence (Q9NTG7 whole entry): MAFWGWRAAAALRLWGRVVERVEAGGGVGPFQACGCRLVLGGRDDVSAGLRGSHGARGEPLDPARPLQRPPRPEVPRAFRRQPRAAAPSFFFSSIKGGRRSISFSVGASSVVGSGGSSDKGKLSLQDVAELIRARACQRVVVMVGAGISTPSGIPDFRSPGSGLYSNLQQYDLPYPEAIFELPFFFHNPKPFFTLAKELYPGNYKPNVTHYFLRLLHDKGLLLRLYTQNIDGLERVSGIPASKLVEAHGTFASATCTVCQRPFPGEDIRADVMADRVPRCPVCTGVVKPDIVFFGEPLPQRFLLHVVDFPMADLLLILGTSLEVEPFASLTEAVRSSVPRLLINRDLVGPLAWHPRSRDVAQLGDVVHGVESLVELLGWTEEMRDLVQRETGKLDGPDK

[6] = molecular target: T1, NAD-dependent protein deacetylase sirtuin-1 (Homo sapiens); experiment: Activation of SIRT1 in human U2OS cells assessed as decrease in deacetylation level at 10 uM; type: cell-based
Outline: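 U-2 OS cells seeded 1.5 × 10⁴/well; compounds in DMSO added after 24 h, then doxorubicin 1 μg/ml final to induce p53. Fixed, permeabilized, immunostained for Ac-Lys382-p53 and beta-tubulin, infrared scan; background-corrected acetyl signal normalized to tubulin, then to vehicle as % acetylated p53. Replicate plates co-treated with a SIRT1-specific inhibitor.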

[7] = molecular target: T2, NAD-dependent protein deacetylase sirtuin-1; experiment: Binding affinity to human SIRT1 by isothermal titration calorimetry

Activity [1]: Active
Activity [2]: 447%
EC50 [3]: 2.9 µM
EC50 [4]: > 300 µM
EC50 [5]: > 300 µM
Activity [6]: Active
Kd [7]: 16.2 µM
SMILES: COc1cc(C(=O)Nc2ccccc2-c2cn3c(CN4CCNCC4)csc3n2)cc(OC)c1OC
